pIC50: −log10 of the molar value. Bounds are passed on as bounds.

The pIC50 is −log10 of the IC50, conventionally taken in molar units. Low readings indicate a large IC50, high ones a small IC50.

The target in test [1] is T1, Amine oxidase [flavin-containing] B (Rattus norvegicus, UniProt P19643).
T1 sequence (P19643 whole entry): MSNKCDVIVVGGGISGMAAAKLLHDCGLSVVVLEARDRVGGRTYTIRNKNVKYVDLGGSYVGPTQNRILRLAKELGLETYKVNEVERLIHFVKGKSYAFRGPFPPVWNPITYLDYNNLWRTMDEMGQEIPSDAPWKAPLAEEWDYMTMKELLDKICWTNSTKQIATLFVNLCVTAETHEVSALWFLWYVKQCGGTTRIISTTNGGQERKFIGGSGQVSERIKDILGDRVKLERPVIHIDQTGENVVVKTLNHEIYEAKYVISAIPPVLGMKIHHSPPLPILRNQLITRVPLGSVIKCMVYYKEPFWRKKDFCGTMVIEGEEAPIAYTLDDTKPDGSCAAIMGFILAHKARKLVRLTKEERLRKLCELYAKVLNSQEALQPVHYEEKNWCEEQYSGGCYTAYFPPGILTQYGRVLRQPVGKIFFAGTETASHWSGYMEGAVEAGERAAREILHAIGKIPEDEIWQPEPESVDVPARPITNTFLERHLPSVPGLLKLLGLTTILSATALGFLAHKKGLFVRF
Briefly: biochemical. The format is tissue-based, Brain.

The target of test [2] is T2, Amine oxidase [flavin-containing] A (Rattus norvegicus, UniProt P21396).
T2 sequence (P21396 whole entry): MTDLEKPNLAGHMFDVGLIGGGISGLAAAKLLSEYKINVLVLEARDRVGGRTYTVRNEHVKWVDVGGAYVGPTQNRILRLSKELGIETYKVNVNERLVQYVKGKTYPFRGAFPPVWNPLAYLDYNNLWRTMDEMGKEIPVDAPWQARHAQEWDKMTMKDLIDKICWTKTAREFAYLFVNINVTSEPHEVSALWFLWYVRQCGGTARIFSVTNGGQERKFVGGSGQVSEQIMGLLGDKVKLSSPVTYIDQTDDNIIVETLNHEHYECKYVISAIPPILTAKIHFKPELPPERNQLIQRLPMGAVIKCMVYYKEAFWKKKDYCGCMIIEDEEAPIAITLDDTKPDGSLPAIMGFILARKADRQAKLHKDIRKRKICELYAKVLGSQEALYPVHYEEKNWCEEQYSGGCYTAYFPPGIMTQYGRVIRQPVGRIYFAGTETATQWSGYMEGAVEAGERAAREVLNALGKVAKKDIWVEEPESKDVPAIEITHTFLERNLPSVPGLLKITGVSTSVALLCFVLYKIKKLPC
Nature of the test: In vitro inhibitory concentration against Monoamine oxidase A of rat brain homogenates; value ranges from 0.5-3.7. It counts as tissue-based.

Test [3] concerns the target T3, Acetylcholinesterase (Homo sapiens, UniProt P22303). Briefly: In vitro inhibitory concentration against purified Acetylcholinesterase of human erythrocytes; value ranges from 1.32-2.23.
Test [4] has as its target T4, Butyrylcholinesterase (Equus caballus, UniProt Q9N1N9). Briefly: In vitro inhibitory concentration against Butyrylcholinesterase of horse serum; value ranges from 0.73-0.77. An outline of the steps: (§1)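 Ellman assay followed, with 200 µM butyrylthiocholine as substrate. Runs were in triplicate with four-point dose-response curves. IC50 and fiducial limits came from log concentration versus % inhibition.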

In test [5] the target is T1, Amine oxidase [flavin-containing] B. Nature of the test: In vitro inhibitory concentration against Monoamine oxidase B of rat brain homogenates; value ranges from 0.3-1.2. The format is tissue-based.
Test [6] has as its target T2, Amine oxidase [flavin-containing] A. Briefly: In vitro inhibitory concentration against Monoamine oxidase A of rat brain homogenates; value ranges from 0.09-0.16. It counts as tissue-based.
The target in test [7] is T3, Acetylcholinesterase. Nature of the test: In vitro inhibitory concentration against purified Acetylcholinesterase of human erythrocytes; value ranges from 5.4-38.2.
The target of test [8] is T4, Butyrylcholinesterase. Nature of the test: In vitro inhibitory concentration against Butyrylcholinesterase of horse serum; value ranges from 1.89-4.67. An outline of the steps: as §1
Test [9] concerns the target T2, Amine oxidase [flavin-containing] A. Briefly: In vitro inhibitory concentration against Monoamine oxidase A of rat brain homogenates; value ranges from 13-17. It counts as tissue-based.
The target in test [10] is T1, Amine oxidase [flavin-containing] B. Nature of the test: In vitro inhibitory concentration against Monoamine oxidase B of rat brain homogenates; value ranges from 0.2-0.8. It counts as tissue-based.
In test [11] the target is T3, Acetylcholinesterase. Briefly: In vitro inhibitory concentration against purified Acetylcholinesterase of human erythrocytes; value ranges from 0.18-0.44.
The target of test [12] is T1, Amine oxidase [flavin-containing] B. Briefly: In vitro inhibitory concentration against Monoamine oxidase B of rat brain homogenates. It counts as tissue-based.
In test [13] the target is T2, Amine oxidase [flavin-containing] A. Briefly: In vitro inhibitory concentration against Monoamine oxidase A of rat brain homogenates; value ranges from 60-150. The format is tissue-based.
In test [14] the target is T3, Acetylcholinesterase. Nature of the test: In vitro inhibitory concentration against purified Acetylcholinesterase of human erythrocytes; value ranges from 2.2-6.9.
The target of test [15] is T1, Amine oxidase [flavin-containing] B. Briefly: In vitro inhibitory concentration against Monoamine oxidase B of rat brain homogenates; value ranges from 0.18-0.30. The format is tissue-based. An outline of the steps:
(§2)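 Rat brain homogenate (in 0.3 M sucrose) as enzyme source; compounds diluted 10⁻²M to 10⁻⁹M in 0.05 M phosphate buffer with 0.15 μM clorgyline; preincubated 60 min at 37 °C, then 10 μM ¹⁴C-phenylethylamine added for 20 min more; stopped with citric acid; metabolites extracted into toluene/ethyl acetate, scintillation counted; activity as % of control, tranylcypromine blank.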

For test [16], the target named is T2, Amine oxidase [flavin-containing] A. Briefly: In vitro inhibitory concentration against Monoamine oxidase A of rat brain homogenates; value ranges from 14-24. It counts as tissue-based.
The target is the same in test [17]. Nature of the test: In vitro inhibitory concentration against Monoamine oxidase A of rat brain homogenates; value ranges from 0.014-0.016. It counts as tissue-based.
Test [18] concerns the target T1, Amine oxidase [flavin-containing] B. Briefly: In vitro inhibitory concentration against Monoamine oxidase B of rat brain homogenates; value ranges from […]. The format is tissue-based. An outline of the steps: as §2
Test [19] has as its target T2, Amine oxidase [flavin-containing] A. Briefly: In vitro inhibitory concentration against Monoamine oxidase A of rat brain homogenates; value ranges from 110-520. It counts as tissue-based.
The target in test [20] is T3, Acetylcholinesterase. Briefly: In vitro inhibitory concentration against purified Acetylcholinesterase of human erythrocytes; value ranges from 0.12-0.32.
The target in test [21] is T3, Acetylcholinesterase. Nature of the test: In vitro inhibitory concentration against purified Acetylcholinesterase of human erythrocytes; value ranges from 5.24-30.8.
Test [22] deals with T4, Butyrylcholinesterase. Briefly: In vitro inhibitory concentration against Butyrylcholinesterase of horse serum; value ranges from 6.8-31.2. An outline of the steps: as §1
For test [23], the target named is T3, Acetylcholinesterase. Nature of the test: In vitro inhibitory concentration against purified Acetylcholinesterase of human erythrocytes; value ranges from 13.6-128.
Test [24] has as its target T4, Butyrylcholinesterase. Briefly: In vitro inhibitory concentration against Butyrylcholinesterase of horse serum; value ranges from 1.6-3.6.
Test [25] has as its target T2, Amine oxidase [flavin-containing] A. Briefly: biochemical.
Test [26] deals with T3, Acetylcholinesterase. Nature of the test: In vitro inhibitory concentration against purified Acetylcholinesterase of human erythrocytes; value ranges from 2.8-27.5.
In test [27] the target is T1, Amine oxidase [flavin-containing] B. Briefly: In vitro inhibitory concentration against Monoamine oxidase B of rat brain homogenates; value ranges from 0.23-0.34. It counts as tissue-based.
The target in test [28] is T2, Amine oxidase [flavin-containing] A. Nature of the test: In vitro inhibitory concentration against Monoamine oxidase A of rat brain homogenates; value ranges from 0.8-1.0. It counts as tissue-based.
Test [29] addresses T3, Acetylcholinesterase. Nature of the test: In vitro inhibitory concentration against purified Acetylcholinesterase of human erythrocytes; value ranges from 0.12-0.41.
In test [30] the target is T2, Amine oxidase [flavin-containing] A. Briefly: In vitro inhibitory concentration against Monoamine oxidase A of rat brain homogenates; value ranges from 9-52. The format is tissue-based.

T4 sequence (Q9N1N9 whole entry): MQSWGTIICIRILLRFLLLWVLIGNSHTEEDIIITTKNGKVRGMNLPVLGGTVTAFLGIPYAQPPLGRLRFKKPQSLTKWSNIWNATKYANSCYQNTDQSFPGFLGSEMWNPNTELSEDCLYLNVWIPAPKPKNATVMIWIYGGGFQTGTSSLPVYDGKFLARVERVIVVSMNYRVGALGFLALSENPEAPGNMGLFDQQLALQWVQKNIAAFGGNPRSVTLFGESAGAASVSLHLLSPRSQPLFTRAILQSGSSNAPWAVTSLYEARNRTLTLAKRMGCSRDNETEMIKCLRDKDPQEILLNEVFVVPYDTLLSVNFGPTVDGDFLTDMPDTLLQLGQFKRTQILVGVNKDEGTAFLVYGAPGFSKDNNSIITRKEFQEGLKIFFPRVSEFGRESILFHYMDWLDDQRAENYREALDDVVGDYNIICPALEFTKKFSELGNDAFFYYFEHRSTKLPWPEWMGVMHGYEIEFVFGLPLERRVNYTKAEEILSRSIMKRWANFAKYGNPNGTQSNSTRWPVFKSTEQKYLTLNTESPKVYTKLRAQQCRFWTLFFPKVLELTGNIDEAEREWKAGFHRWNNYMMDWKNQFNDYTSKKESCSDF
T3 sequence (P22303 whole entry): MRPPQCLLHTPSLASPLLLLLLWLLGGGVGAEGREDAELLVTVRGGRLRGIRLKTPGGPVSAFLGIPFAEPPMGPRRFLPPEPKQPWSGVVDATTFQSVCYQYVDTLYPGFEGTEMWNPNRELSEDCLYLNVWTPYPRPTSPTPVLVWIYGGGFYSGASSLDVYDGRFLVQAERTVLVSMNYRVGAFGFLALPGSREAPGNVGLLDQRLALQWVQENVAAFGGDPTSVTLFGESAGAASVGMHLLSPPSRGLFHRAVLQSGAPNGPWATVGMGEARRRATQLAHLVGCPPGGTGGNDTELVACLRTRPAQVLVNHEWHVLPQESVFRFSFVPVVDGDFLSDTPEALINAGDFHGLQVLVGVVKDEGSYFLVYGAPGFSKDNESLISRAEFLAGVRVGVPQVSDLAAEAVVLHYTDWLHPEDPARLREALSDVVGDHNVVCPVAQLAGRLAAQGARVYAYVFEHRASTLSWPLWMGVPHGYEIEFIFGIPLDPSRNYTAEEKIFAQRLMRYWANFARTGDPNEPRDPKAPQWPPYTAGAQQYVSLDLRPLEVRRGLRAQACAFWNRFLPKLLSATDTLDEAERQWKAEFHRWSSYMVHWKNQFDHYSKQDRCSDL

On to `C#CCN(C)CCc1cccc(O)c1`, for which the pIC50 in [1] is 5.19; in test [2], 5.89.
As to `C#CCN(C)C(C)Cc1cccc(OC(=O)N(C)C)c1` (centres undefined), the pIC50 at Acetylcholinesterase [3] is 5.79; at Butyrylcholinesterase [4], 6.12; in [5] it was 6.10; in [6], 6.92.
As to `C#CCNC(C)Cc1cccc(OC(=O)N(C)CCCC)c1` (centres undefined), the negative logarithm of the IC50 (pIC50) was 4.91 on Acetylcholinesterase [7], 5.56 at Butyrylcholinesterase [8], 4.82 in test [9] and 6.40 in [10].
As for `CN(C)C(=O)Oc1cccc(CCN)c1`, the negative-log IC50 (pIC50) was 6.64 against Acetylcholinesterase [11], < 3.00 in test [12] and 4.02 in test [13].
For `C#CCNC(C)Cc1cccc(OC(=O)N(C)C2CCCCC2)c1` (centres undefined), the pIC50 at Acetylcholinesterase [14] was 5.44; in test [15] it was 6.64; in test [16], 4.74.
Regarding `C#CCN(C)C1CCc2ccc(O)cc21` (centres undefined), the figures for the pIC50 in test [17] and in test [18] were 7.82 and 7.52, respectively.
Take `CCCN(C)C(=O)Oc1cccc(CCN)c1`: the pIC50 in test [12] is < 3.00; in test [19], 3.62.
With `CN(C)CCc1cccc(OC(=O)N(C)C)c1`, the results for the pIC50 (against Acetylcholinesterase [20]; in [12]) were 6.80 and < 3.00, respectively.
As to `C#CCN[C@@H]1CCc2ccc(OC(=O)N(C)CCC)cc21`, the negative-log IC50 (pIC50) is 4.97 at Acetylcholinesterase [21] and 4.83 against Butyrylcholinesterase [22].
Turning to `C#CCN[C@H]1CCc2ccc(OC(=O)N(C)CC)cc21`, the pIC50 at Acetylcholinesterase [23] was 4.46; at Butyrylcholinesterase [24], 5.66; in test [12], < 3.00; in [25], 3.26.
Turning to `C#CCN(C)[C@@H](C)Cc1cccc(OC(=O)N(C)C2CCCCC2)c1`, the negative-log IC50 (pIC50) at Acetylcholinesterase [26] was 5.20; in test [27], 6.55; in test [28], 5.96.
On to `CNCCc1cccc(OC(=O)N(C)C)c1`, for which the pIC50 against Acetylcholinesterase [29] is 6.55; in test [12], < 3.00; in [30], 4.66.

The values are drawn from ChEMBL document CHEMBL1135657, “Novel dual inhibitors of AChE and MAO derived from hydroxy aminoindan and phenethylamine as potential treatment for Alzheimer's disease” (J Med Chem, 2002).
